ChEMBL document CHEMBL4350976, “Sequence modification of heptapeptide selected by phage display as homing device for HT-29 colon cancer cells to improve the anti-tumour activity of drug delivery systems” (Eur J Med Chem, 2019)
Where a SMILES comes first, the peptide text is derived from it. The star is where a group is joined. X1 = COc1cccc2c1C(=O)c1c(O)c3c(c(O)c1C2=O)C[C@@](O)(/C(C)=N/OCC(=O)*)C[C@@H]3O[C@H]1C[C@H](N)[C@H](O)[C@H](C)O1

Assays:
[1] = Stability in serum free medium at 30 uM incubated for 3 hrs by LC/MS analysis
How it was run: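 Conjugates (30 μM) were incubated at 37 °C in serum-free medium. Samples were taken at 0 and 3 h, quenched with acetic acid, lyophilised, desalted on C18 spin columns and analysed by LC-MS.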

[2] = test system: HT-29; assay: Cytostatic activity against human HT-29 cells preincubated for 24 hrs under serum free condition followed by compound washout and further incubation for 48 hrs in presence of serum by MTT assay; assay type: functional, cell-based
How it was run: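 HT-29 cells were exposed to the compound for 24 h, washed, and kept a further 48 h. Viability was read by MTT. Absorbances were normalized to untreated controls and fitted by nonlinear regression to dose-response curves to give IC50.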

[3] = Drug uptake in human HT-29 cells assessed as increase in fluorescence intensity at 25 uM incubated for 3 hrs by flow cytometry; assay type: ADME, cell-based; conditions: ht-29, 3 h
[4] = Retention time of the compound using 0.1% TFA in water and 0.1% TFA in acetonitrile-water (80:20 v/v) as eluents by RP-HPLC analysis; assay type: physicochemical
How it was run: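 Analytical RP-HPLC. Eluent A was 0.1% TFA in water and eluent B was 0.1% TFA in acetonitrile-water (80:20, v/v). Gradient: 0% B held to 5 min, then to 90% B at 50 min. Flow 1 mL/min, detection at 220 nm. The column was a Phenomenex Aeris Peptide XB-C18 (250×4.6 mm, 3.6 μm) or a Nucleosil C18 (5 μm, 100 Å, 250×4.6 mm), depending on the conjugate series.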

[5] = Aqueous solubility of compound in water; assay type: physicochemical; conditions: buffer
[6] = Drug uptake in cytoplasm of living human HT-29 cells at 50 uM after 90 mins by fluorescence based confocal microscopic analysis; assay type: ADME, subcellular; conditions: ht-29, 1.5 h
How it was run: (§1)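 HT-29 cells were incubated with 50 µM compound in RPMI for 90 min. Imaging was by confocal microscopy, with Dau detected at 550–600 nm emission.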

[7] = Drug uptake in nucleus of dead human HT-29 cells at 50 uM after 90 mins by fluorescence based confocal microscopic analysis; assay type: ADME, subcellular; conditions: ht-29, 1.5 h; how it was run: as §1
[8] = Stability in 2.5% fetal bovine serum containing medium at 30 uM measured after 24 hrs by LC/MS analysis; assay type: ADME, cell-free, Bos taurus; conditions: cattle
How it was run: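 Conjugates (30 μM) were incubated at 37 °C in medium containing 2.5% FBS. Samples were taken at 0, 3, 6 and 24 h, quenched with acetic acid, lyophilised, desalted on C18 spin columns and analysed by LC-MS. Cleavage products were identified by mass.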

[9] = test system: U-87 MG; assay: Cytostatic activity against human U87 cells preincubated for 24 hrs under serum free condition followed by compound washout and further incubation for 48 hrs in presence of serum by MTT assay; assay type: functional, cell-based, U-87MG ATCC
How it was run: (§2)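 Cells were grown at 37 °C in 5% CO2 in medium with 10% heat-inactivated FBS (20% for OVCAR-3) plus penicillin/streptomycin. The medium was RPMI-1640 for most lines, DMEM for U-87 MG and MRC-5, and IMDM for PE/CA-PJ lines. Seeding was 3×10^3–10×10^3 cells per well. Cells had 24 h compound exposure, a wash, and 48 h further culture. Read-out was MTT, normalized to untreated cells and fitted by nonlinear regression for IC50.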

[10] = test system: MCF7; assay: Cytostatic activity against human MCF7 cells preincubated for 24 hrs under serum free condition followed by compound washout and further incubation for 48 hrs in presence of serum by MTT assay; assay type: functional, cell-based; how it was run: as §2
[11] = test system: MDA-MB-231; assay: Cytostatic activity against human MDA-MB-231 cells preincubated for 24 hrs under serum free condition followed by compound washout and further incubation for 48 hrs in presence of serum by MTT assay; assay type: functional, cell-based; how it was run: as §2
[12] = test system: 4T1; assay: Cytostatic activity against mouse 4T1 cells preincubated for 24 hrs under serum free condition followed by compound washout and further incubation for 48 hrs in presence of serum by MTT assay; assay type: functional, cell-based; how it was run: as §2
[13] = test system: HCT-116; assay: Cytostatic activity against human HCT116 cells preincubated for 24 hrs under serum free condition followed by compound washout and further incubation for 48 hrs in presence of serum by MTT assay; assay type: functional, cell-based; how it was run: as §2
[14] = test system: WiDr; assay: Cytostatic activity against human WiDr cells preincubated for 24 hrs under serum free condition followed by compound washout and further incubation for 48 hrs in presence of serum by MTT assay; assay type: functional, cell-based; how it was run: as §2
[15] = test system: CT26.WT; assay: Cytostatic activity against mouse CT26.WT cells preincubated for 24 hrs under serum free condition followed by compound washout and further incubation for 48 hrs in presence of serum by MTT assay; assay type: functional, cell-based; how it was run: as §2
[16] = test system: HepG2; assay: Cytostatic activity against human HepG2 cells preincubated for 24 hrs under serum free condition followed by compound washout and further incubation for 48 hrs in presence of serum by MTT assay; assay type: functional, cell-based; how it was run: as §2
[17] = test system: A549; assay: Cytostatic activity against human A549 cells preincubated for 24 hrs under serum free condition followed by compound washout and further incubation for 48 hrs in presence of serum by MTT assay; assay type: functional, cell-based; how it was run: as §2
[18] = test system: NCI-H1650; assay: Cytostatic activity against human NCI-H1650 cells preincubated for 24 hrs under serum free condition followed by compound washout and further incubation for 48 hrs in presence of serum by MTT assay; assay type: functional, cell-based; how it was run: as §2
[19] = test system: NCI-H1975; assay: Cytostatic activity against human NCI-H1975 cells preincubated for 24 hrs under serum free condition followed by compound washout and further incubation for 48 hrs in presence of serum by MTT assay; assay type: functional, cell-based; how it was run: as §2
[20] = test system: A2058; assay: Cytostatic activity against human A2058 cells preincubated for 24 hrs under serum free condition followed by compound washout and further incubation for 48 hrs in presence of serum by MTT assay; assay type: functional, cell-based; how it was run: as §2
[21] = Cytostatic activity against human M24 cells preincubated for 24 hrs under serum free condition followed by compound washout and further incubation for 48 hrs in presence of serum by MTT assay; assay type: functional, cell-based; how it was run: as §2
[22] = Cytostatic activity against human WM983B cells preincubated for 24 hrs under serum free condition followed by compound washout and further incubation for 48 hrs in presence of serum by MTT assay; assay type: functional, cell-based; how it was run: as §2
[23] = test system: B16; assay: Cytostatic activity against mouse B16 cells preincubated for 24 hrs under serum free condition followed by compound washout and further incubation for 48 hrs in presence of serum by MTT assay; assay type: functional, cell-based; how it was run: as §2
[24] = Cytostatic activity against human PE/CA-PJ15 cells preincubated for 24 hrs under serum free condition followed by compound washout and further incubation for 48 hrs in presence of serum by MTT assay; assay type: functional, cell-based; how it was run: as §2
[25] = Cytostatic activity against human PECAPJ41 cells preincubated for 24 hrs under serum free condition followed by compound washout and further incubation for 48 hrs in presence of serum by MTT assay; assay type: functional, cell-based; how it was run: as §2
[26] = test system: OVCAR-3; assay: Cytostatic activity against human OVCAR3 cells preincubated for 24 hrs under serum free condition followed by compound washout and further incubation for 48 hrs in presence of serum by MTT assay; assay type: functional, cell-based; how it was run: as §2
[27] = test system: PANC-1; assay: Cytostatic activity against human PANC1 cells preincubated for 24 hrs under serum free condition followed by compound washout and further incubation for 48 hrs in presence of serum by MTT assay; assay type: functional, cell-based; how it was run: as §2
[28] = test system: DU-145; assay: Cytostatic activity against human DU145 cells preincubated for 24 hrs under serum free condition followed by compound washout and further incubation for 48 hrs in presence of serum by MTT assay; assay type: functional, cell-based; how it was run: as §2
[29] = test system: PC-3; assay: Cytostatic activity against human PC3 cells preincubated for 24 hrs under serum free condition followed by compound washout and further incubation for 48 hrs in presence of serum by MTT assay; assay type: functional, cell-based; how it was run: as §2
[30] = test system: MRC5; assay: Cytostatic activity against human MRC5 cells preincubated for 24 hrs under serum free condition followed by compound washout and further incubation for 48 hrs in presence of serum by MTT assay; assay type: ADME, cell-based; how it was run: as §2
[31] = Drug uptake in nucleus of human HT-29 cells assessed as increase in fluorescence at 50 uM after 90 mins by fluorescence based confocal microscopic analysis; assay type: ADME, subcellular; conditions: ht-29, 1.5 h; how it was run: as §1
[32] = test system: HT-29; assay: Antitumor activity against human HT-29 cells xenografted in SCID mouse assessed as tumor growth inhibition by measuring decrease in tumor weight at 1 mg/kg, ip administered once a week (on day 13 and 20) starting from 13 days post inoculation measured at day 23 post inoculation relative to control; assay type: functional; conditions: HT-29, ip
[33] = Toxicity in SCID mouse xenografted with human HT-29 cells assessed as body weight loss at 1 mg/kg, ip administered once a week (on day 13 and 20) starting from 13 days post inoculation measured upto 23 days post inoculation; assay type: organism-based; conditions: in vivo
[34] = Toxicity in SCID mouse xenografted with human HT-29 cells assessed as animal death at 1 mg/kg, ip administered once a week (on days 13 and 20) starting from 13 days post inoculation measured upto 23 days post inoculation; assay type: organism-based; conditions: in vivo
[35] = test system: HT-29; assay: Antitumor activity against human HT-29 cells xenografted in SCID mouse assessed as decrease in number of Ki-67 positive cells measured as proliferation index at 1 mg/kg, ip administered once a week (on days 13 and 20) starting from 13 days post inoculation measured at day 23 post inoculation by KI-67-staining based light microscopic analysis (reference value: 100%); assay type: functional; set-up: scale not given: the % may be the effect or the level left
How it was run: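 Tumours from the SCID HT-29 orthotopic study were formalin-fixed and paraffin-embedded, cut at 2 µm, and given citrate pH 6 retrieval at 98 °C for 40 min. They were stained with anti-human Ki-67 (1:40, 1 h RT), then a biotinylated link, HRP polymer and AEC. Ki-67+ cells were counted in 5 fields per tumour at 40× magnification. The proliferation index is the % positive cells.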

[36] = test system: HT-29; assay: Antitumor activity against human HT-29 cells xenografted in SCID mouse assessed as tumor growth inhibition by measuring decrease in tumor growth at 1 mg/kg, ip administered once per week for 2 times starting from 13 days post inoculation measured at day 23 post inoculation; conditions: HT-29, ip

For `COc1cccc2c1C(=O)c1c(O)c3c(c(O)c1C2=O)C[C@@](O)(/C(C)=N/OCC(=O)N[C@@H](CC(C)C)C(=O)N[C@@H](CCCNC(=N)N)C(=O)N[C@@H](CCCNC(=N)N)C(=O)N[C@@H](Cc1ccc(O)cc1)C(=O)N[C@H](C(=O)N[C@@H](Cc1cnc[nH]1)C(=O)N[C@@H](CC(C)C)C(=O)N[C@@H](CO)C(=O)N[C@@H](Cc1ccc(O)cc1)C(=O)N[C@@H](C)C(=O)N[C@H](C(N)=O)[C@@H](C)O)C(C)C)C[C@@H]3O[C@H]1C[C@H](N)[C@H](O)[C@H](C)O1` (X1-LRRYVHLSYAT-NH2), the Stability [1] was “Stable”, the IC50 [2] was 24800 nM and the Drug uptake [3] was “Active”. The Retention_time [4] was 28.9 min, the solubility [5] was “Soluble” and the Drug uptake [6] was “Active”. The Drug uptake [7] was “Active” and the Stability [8] was “Stable”.
For `COc1cccc2c1C(=O)c1c(O)c3c(c(O)c1C2=O)C[C@@](O)(C(C)=O)C[C@@H]3O[C@H]1C[C@H](N)[C@H](O)[C@H](C)O1` [DAUNORUBICIN], the IC50 [9] was 27.9 nM, the IC50 [10] was 286 nM and the IC50 [11] was 52.9 nM. It also gave an IC50 [12] of 40.8 nM, an IC50 [13] of 127 nM and an IC50 [2] of 203 nM. The IC50 [14] was 240 nM, the IC50 [15] was 126 nM and the IC50 [16] was 21.3 nM. It also gave an IC50 [17] of 68.2 nM, an IC50 [18] of 47.5 nM and an IC50 [19] of 13.3 nM. It also gave an IC50 [20] of 33.3 nM, an IC50 [21] of 93.6 nM and an IC50 [22] of 44.3 nM. For the same compound, the IC50 [23] was 8.9 nM, the IC50 [24] was 26.7 nM and the IC50 [25] was 25.8 nM. It also gave an IC50 [26] of 473 nM, an IC50 [27] of 467 nM and an IC50 [28] of 24.5 nM. The IC50 [29] was 26 nM, the IC50 [30] was 255 nM and the Drug uptake [31] was “Active”. For the same compound, the inhibition in vivo at 1 mg/kg [32] was 84%, the Activity [33] was “Toxic” and the Activity [34] was “Toxic”. For the same compound, the Activity [35] was 94% and the inhibition in vivo at 1 mg/kg [36] was 30%.
